Data: ChEMBL document CHEMBL2046350, “Bahamaolides A and B, antifungal polyene polyol macrolides from the marine actinomycete Streptomyces sp” (J Nat Prod, 2012)
Converted amounts (≈) assume the structure as drawn. The source made the active and inactive calls. The rule behind the calls is not given here.

Experiments:
[1] = system: Candida albicans; test: Inhibition of candida albicans ICL assessed as formation of glyoxylate phenylhydrazone at 100 ug/ml after 30 mins by Dixon and Kornberg's method
[2] = system: Aspergillus fumigatus; test: Antifungal activity against Aspergillus fumigatus HIC 6094 after 48 to 72 hrs; assay type: functional
Procedure, shortened: (§1)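 Candida albicans grown in YPD (1% yeast extract, 2% peptone, 2% dextrose) 48 h at 28 °C, harvested, washed twice with water; moulds grown on potato dextrose agar 2 weeks at 28 °C, spores washed and resuspended in PDB. Broth microdilution in PDB (10⁴ cells/mL) with compound added in 5% DMSO (0.5% DMSO solvent control); 28 °C, 48–72 h; MIC = lowest concentration inhibiting growth.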

[3] = system: Trichophyton rubrum; test: Antifungal activity against Trichophyton rubrum IFO 9185 after 48 to 72 hrs; assay type: functional; procedure, shortened: as §1
[4] = system: Trichophyton mentagrophytes; test: Antifungal activity against Trichophyton mentagrophytes IFO4 0996 after 48 to 72 hrs; assay type: functional; procedure, shortened: as §1
[5] = system: Candida albicans; test: Antifungal activity against Candida albicans ATCC 10231 after 48 to 72 hrs; assay type: functional; procedure, shortened: as §1
[6] = Inhibition of candida albicans ICL assessed as formation of glyoxylate phenylhydrazone after 30 mins by Dixon and Kornberg's method
[7] = system: Staphylococcus aureus; test: Antibacterial activity against Staphylococcus aureus ATCC 6538p; assay type: functional, organism-based
[8] = system: Bacillus subtilis; test: Antibacterial activity against Bacillus subtilis ATCC 6633; assay type: functional, organism-based
[9] = system: Micrococcus luteus; test: Antibacterial activity against Micrococcus luteus IFO 12708; assay type: functional, organism-based
[10] = system: Salmonella typhimurium; test: Antibacterial activity against Salmonella typhimurium ATCC 14028; assay type: functional, organism-based; details: Salmonella enterica subsp. enterica serovar Typhimurium
[11] = system: Proteus vulgaris; test: Antibacterial activity against Proteus vulgaris ATCC 3851; assay type: functional, organism-based
[12] = system: Escherichia coli; test: Antibacterial activity against Escherichia coli ATCC 35270; assay type: functional, organism-based
[13] = system: A549; test: Cytotoxicity against human A549 cells at 100 ug/ml; assay type: functional, cell-based
[14] = system: HCT-116; test: Cytotoxicity against human HCT116 cells at 100 ug/ml; assay type: functional, cell-based
[15] = system: MDA-MB-231; test: Cytotoxicity against human MDA-MB-231 cells at 100 ug/ml; assay type: functional, cell-based
[16] = system: SK-HEP1; test: Cytotoxicity against human SKHEP1 cells at 100 ug/ml; assay type: functional, cell-based

inhibition [1] | MIC [2] | MIC [3] | MIC [4] | MIC [5] | IC50 [6] | SMILES | Activity [7] | Activity [8] | Activity [9] | Activity [10] | Activity [11] | Activity [12] | Activity [13] | Activity [14] | Activity [15] | Activity [16] | Activity [2] | Activity [3] | Activity [4] | Activity [5]
inactive | – | – | – | – | – | C[C@@H]1[C@H](O)[C@@H](C)/C=C/C=C/C=C/C=C/C=C/C=C/C=C/[C@H](O[C@@H]2O[C@H](C)[C@@H](O)[C@H](N)[C@@H]2O)C[C@@H]2O[C@](O)(C[C@@H](O)C[C@@H](O)[C@H](O)CC[C@@H](O)C[C@@H](O)CC(=O)O[C@H]1C)C[C@H](O)[C@H]2C(=O)O | – | – | – | – | – | – | – | – | – | – | – | – | – | –
– | 12.5 µg/mL (≈ 17.6 µM) | 12.5 µg/mL (≈ 17.6 µM) | 12.5 µg/mL (≈ 17.6 µM) | 12.5 µg/mL (≈ 17.6 µM) | 10.8 µM | CC(C)[C@@H]1OC(=O)/C=C/C=C/C=C/C=C/C=C/C=C/C[C@@H](O)C[C@H](O)C[C@H](O)C[C@H](O)C[C@@H](O)C[C@H](O)C[C@@H](O)C[C@@H](O)C[C@@H](O)CC[C@@H]1C [BAHAMAOLIDE A] | inactive | inactive | inactive | inactive | inactive | inactive | inactive | inactive | inactive | inactive | – | – | – | –
– | – | – | – | – | 127 µM | CC(C)[C@@H]1OC(=O)/C=C/C=C/C=C/C=C/C=C/C=C\C[C@@H](O)C[C@H](O)C[C@H](O)C[C@H](O)C[C@@H](O)C[C@H](O)C[C@@H](O)C[C@@H](O)C[C@@H](O)CC[C@@H]1C [BAHAMAOLIDE B] | inactive | inactive | inactive | inactive | inactive | inactive | inactive | inactive | inactive | inactive | inactive | inactive | inactive | inactive
